Molecules are shown by their SMILES. “And” between values parts separate entries of the source, which are not always exact repeats. Equal values may be shown once.

Assay [1] concerns 3LL cell line. The assay is described as follows: accumulation of compound in 3LL cells was measured without DFMO by HPLC at 250 uM dose. The format is functional, Mus musculus. The method, boiled down: (§1)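 3LL cells exposed 24 h to derivative, BSH or BPA, with or without prior 24 h incubation with 5 mM DFMO; intracellular drug measured by ion-pair reversed-phase HPLC with o-phthalaldehyde fluorescence, or cellular boron by ICP-AES, per mg protein; mean ± SD; Student's t-test, p < 0.01.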

The subject of assay [2] is CHO. The assay is described as follows: Compound was tested for accumulation in CHO cells by HPLC at 250 uM dose. In kind it is functional, Cricetulus griseus. The method in brief:
(§2)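 CHO or polyamine-transport-deficient CHO-MG cells (proline 2 µg/mL added for CHO-MG), RPMI 1640 with 10% FCS, 37 °C, 5% CO2; seeded at 5 × 10⁴ cells/mL, derivative added 24 h later for 24 h; trypsin/EDTA harvest, three PBS washes, sonication in 0.2 N perchloric acid; derivative measured by ion-pair reversed-phase HPLC with o-phthalaldehyde/N-acetylcysteine fluorescence; per mg protein (Folin); mean ± SD.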

The test system of assay [3] is CHO-MG. The assay is described as follows: Compound was tested for accumulation in CHO-MG cells by HPLC at 250 uM dose. In kind it is functional, Cricetulus griseus. The method, boiled down:
as §2

The test system of assay [4] is 3LL cell line. The assay is described as follows: accumulation of compound in 3LL cells was measured with DFMO by HPLC at 250 uM dose. In kind it is functional, Mus musculus. The method, boiled down:
as §1

In assay [5] the test system is 3LL cell line. The experiment in a line: accumulation of compound in 3LL cells was measured with DFMO by HPLC at 10 uM dose. In kind it is functional, Mus musculus. The method, boiled down: as §1
Assay [6] deals with 3LL cell line. The experiment in a line: accumulation of compound in 3LL cells was measured with DFMO by HPLC at 50 uM dose. In kind it is functional, Mus musculus. The method, boiled down: as §1
The subject of assay [7] is 3LL cell line. The experiment in a line: accumulation of compound in 3LL cells was measured with DFMO by ICP-AES at 50 uM dose. In kind it is functional, Mus musculus. The method, boiled down: as §1
Assay [8] has as its system 3LL cell line. The experiment in a line: accumulation of compound in 3LL cells was measured without DFMO by HPLC at 10 uM dose. In kind it is functional, Mus musculus. The method in brief:
as §1

The test system of assay [9] is 3LL cell line. The experiment in a line: accumulation of compound in 3LL cells was measured without DFMO by HPLC at 50 uM dose. The format is functional, Mus musculus. The method, boiled down: as §1
Assay [10] has as its system 3LL cell line. The assay is described as follows: accumulation of compound in 3LL cells was measured without DFMO by ICP-AES at 50 uM dose. The format is functional, Mus musculus. The method in brief: as §1
Assay [11] relates to 3LL cell line. The assay is described as follows: Effect on the growth of 3LL cells by DFMO pretreatment at 48 hr incubation. In kind it is functional, cell-based. Particulars: Mus musculus. The method in brief:
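3LL cells given 5 mM DFMO 24 h after seeding for a 24 h preincubation, then 48 h with spermidine or derivative; MTT readout; growth expressed relative to cells treated with DFMO only; mean ± SEM.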

Assay [12] concerns 3LL cell line. The assay is described as follows: Effect on the growth of 3LL cells was evaluated using an MTT assay at 48 hour incubation. In kind it is functional, cell-based. Particulars: Mus musculus. For orientation: Formazan colour is commonly taken as a measure of viable cells.
The test system of assay [13] is 3LL cell line. The experiment in a line: Effect on the growth of 3LL cells was evaluated using an MTT assay at 72 hour incubation. In kind it is functional, cell-based. Particulars: Mus musculus.
The subject of assay [14] is 3LL cell line. The experiment in a line: putrescine levels in 3LL cells after the treatment of 250 uM of Compound. In kind it is functional, cell-based. Particulars: Mus musculus. The method in brief:
(§3)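 3LL cells incubated 24 h with derivative, some after 24 h pretreatment with 5 mM DFMO; perchloric acid extracts analyzed for putrescine, spermidine and spermine by ion-pair reversed-phase HPLC with o-phthalaldehyde post-column fluorescence, normalized to protein (Folin); mean ± SD.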

Assay [15] concerns 3LL cell line. The assay is described as follows: spermidine levels in 3LL cells after the treatment of 250 uM of Compound. In kind it is functional, cell-based. Particulars: Mus musculus. The method, boiled down: as §3
Assay [16] deals with 3LL cell line. The assay is described as follows: spermidine levels in 3LL cells after the treatment of 50 uM of Compound. In kind it is functional, cell-based. Particulars: Mus musculus. The method in brief:
as §3

Assay [17] deals with 3LL cell line. The experiment in a line: spermine levels in 3LL cells after the treatment of 250 uM of Compound. The format is functional, cell-based. Particulars: Mus musculus. The method, boiled down:
as §3

The subject of assay [18] is 3LL cell line. The assay is described as follows: spermine levels in 3LL cells after the treatment of 50 uM of Compound. The format is functional, cell-based. Particulars: Mus musculus. The method in brief: as §3
Assay [19] deals with CHO. The experiment in a line: Compound was tested for accumulation in CHO cells by HPLC at 50 uM dose. In kind it is functional, Cricetulus griseus. The method in brief:
as §2

The test system of assay [20] is CHO-MG. The assay is described as follows: Compound was tested for accumulation in CHO-MG cells by HPLC at 50 uM dose. In kind it is functional, Cricetulus griseus. The method in brief:
as §2

The target of a further assay is Nucleic Acid. The assay is described as follows: DNA binding affinity (conc to decrease the fluorescence of the ethidium bromide-DNA complex by 50%). In kind it is nucleic-acid assay, Bos taurus.
The subject of assay [21] is U-251. The assay is described as follows: Compound was tested for accumulation of (50 uM) boronated polyamines in human U251 glioblastoma cells. The format is functional. The method, boiled down:
(§4)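 Rat C6, human U251 glioblastoma or murine B16 melanoma cells exposed 24 h to 50 µM boron-containing derivative, either directly or after 24 h preincubation with 5 mM DFMO; washed cells sonicated in 0.2 N perchloric acid, derivative quantified by ion-pair reversed-phase HPLC with o-phthalaldehyde fluorescence detection, normalized to protein; mean ± SD.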

The subject of assay [22] is U-251. The assay is described as follows: Compound was tested for accumulation of (50 uM) boronated polyamines in human U251 glioblastoma cells incubated with 5 mM DFMO. In kind it is functional. The method, boiled down:
as §4

A short description of assay [23]: Compound was tested for accumulation of (50 uM) boronated polyamines in murine B16 melanoma cells ncubated with 5 mM DFMO. The format is functional. The method in brief: as §4
Assay [24] in a line: Compound was tested for accumulation of (50 uM) boronated polyamines in rat C6 glioblastoma cells incubated with 5 mM DFMO. In kind it is functional. The method in brief: as §4
Assay [25] in a line: Compound was tested for accumulation of (50 uM) boronated polyamines in rat C6 glioblastoma cells. The format is functional. The method, boiled down: as §4
The nature of assay [26]: Compound was tested for accumulation of (50 uM) boronated polyamines in murine B16 melanoma cells. In kind it is functional. The method in brief:
as §4

Take `CC1(C)COB(c2cccc(CN(CCCN)CCCCN)c2)OC1.Cl`: the values for the Activity in the assay with 3LL cell line [1] and in the assay with 3LL cell line [4] were 4.52 nM (mg of protein)-1 and 3.93 nM (mg of protein)-1, respectively. Further, the Accumulation in the assay with CHO [2] is 5.65 nM (mg of protein)-1; with CHO-MG [3], 3.71 nM (mg of protein)-1.

The term IC50 denotes the concentration needed to halve the response being measured. Consider `Cl.NCCCCNCc1ccc(B(O)O)cc1`, for which the Activity was 3.37 nM (mg of protein)-1 with 3LL cell line [5]; 8.44 nM (mg of protein)-1 in the assay on 3LL cell line [6]; 6.73 nM (mg of protein)-1 with 3LL cell line [7]; 0.52 nM (mg of protein)-1 with 3LL cell line [8]; 1.32 nmol/mg protein in the assay on 3LL cell line [9]; 1.29 nM (mg of protein)-1 with 3LL cell line [10]. In addition, in [25], the Activity is recorded as 0.09 nM (mg of protein)-1. The IC50 with 3LL cell line [11] was > 50 µM; in the assay on 3LL cell line [12] it was > 1000 µM; in the assay on 3LL cell line [13], > 1000 µM; at Nucleic Acid, 1380 µM. Also, the Level (nM (mg of protein)-1) in the assay on 3LL cell line [14] was found to be 1.31; with 3LL cell line [15] it was 2.28; with 3LL cell line [16], 1.07; in the assay with 3LL cell line [17], 7.66; in the assay with 3LL cell line [18], 7.52. The Accumulation with CHO [19] was 5.76 nM (mg of protein)-1; in the assay with CHO-MG [20], 0.51 nM (mg of protein)-1; with U-251 [21], 0.21 nM (mg of protein)-1; in the assay with U-251 [22] it was 0.22 nM (mg of protein)-1; in assay [23], 20.41 nM (mg of protein)-1; in assay [24], 0.41 nM (mg of protein)-1. For the same molecule, the Accumulation in assay [26] is listed as 5.77 nM (mg of protein)-1.

In the case of `Cl.NCCCCNCCCNCc1ccc(B(O)O)cc1`, the Activity in the assay on 3LL cell line [6] was 4.18 nM (mg of protein)-1; in the assay with 3LL cell line [7] it was 5.68 nM (mg of protein)-1; in the assay on 3LL cell line [10], 2.7 nM (mg of protein)-1; in assay [25], 1.63 nM (mg of protein)-1. Further, in the assay with 3LL cell line [9], the Drug is on record as 2.01 nM (mg of protein)-1. Further, the half-inhibitory concentration (IC50) is > 1 µM in the assay with 3LL cell line [11], 824 µM with 3LL cell line [12], 400 µM with 3LL cell line [13] and 37 µM at Nucleic Acid. For the same molecule, the Level (nM (mg of protein)-1) was 0.14 in the assay on 3LL cell line [16] and 7.25 in the assay on 3LL cell line [18]. Besides, the Accumulation in the assay on CHO [19] is 4.78 nM (mg of protein)-1; in the assay with U-251 [21], 1.65 nM (mg of protein)-1; in assay [26] it was 4.75 nM (mg of protein)-1 and 9.26 nM (mg of protein)-1.

On Nucleic Acid, `NCCCCNCCCN` [SPERMIDINE] registered an IC50 of 98 µM.

`Cl.NCCCCNCc1ccc(F)cc1`: the Activity is 1.31 nM (mg of protein)-1 in the assay on 3LL cell line [6] and 0.55 nmol/mg protein in the assay with 3LL cell line [9]. Also, the IC50 is > 10 µM in the assay on 3LL cell line [11], 568 µM in the assay on 3LL cell line [12], 468 µM with 3LL cell line [13] and > 3000 µM at Nucleic Acid. Besides, the Level (nM (mg of protein)-1) with 3LL cell line [16] turned out to be 0.92; in the assay on 3LL cell line [18], 11. Further, the Accumulation is on record as 0.9 nM (mg of protein)-1 with CHO [19] and 0.45 nM (mg of protein)-1 with CHO-MG [20].

Consider `Cl.NCCCCN(CCCN)Cc1ccccc1`, for which the Activity with 3LL cell line [5] is 5.52 nM (mg of protein)-1; in the assay with 3LL cell line [6], 6.92 nM (mg of protein)-1; in the assay on 3LL cell line [8], 2.59 nM (mg of protein)-1; with 3LL cell line [1] it was 6.11 nM (mg of protein)-1; in the assay on 3LL cell line [9] it was 4.92 nmol/mg protein; in the assay on 3LL cell line [4] it was 5.46 nM (mg of protein)-1. The IC50 was > 100 µM with 3LL cell line [11], > 1000 µM in the assay with 3LL cell line [12], > 1000 µM in the assay with 3LL cell line [13] and 310 µM on Nucleic Acid. The Level (nM (mg of protein)-1) with 3LL cell line [15] came to 4.15; in the assay on 3LL cell line [17], 8.64. The Accumulation in the assay on CHO [2] is on record as 13.64 nM (mg of protein)-1; in the assay on CHO-MG [3], 5.55 nM (mg of protein)-1.
